This is an account of results in ChEMBL document CHEMBL3352407, “Griseorhodins D-F, neuroactive intermediates and end products of post-PKS tailoring modification in Griseorhodin biosynthesis” (J Nat Prod, 2014).

Calls of active or inactive are those of the source. The rule behind the calls is not given here.

The test system of assay [1] is DRG neuron. Nature of the assay: Induction of depolarization of mouse DRG neurons at 10 ug/ml by Fura-2 dye-based fluorescence microscopy. It counts as functional. Put shortly:
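Dorsal root ganglion cells were taken from mice, plated in medium with additives and loaded with Fura-2 AM. Intracellular Ca2+ was followed as the read-out while compound was applied at 10 μg/mL. This was followed by 25 mM KCl, with responses compared against control cells in the same well.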

Assay [2] relates to DRG neuron. Nature of the assay: Increase in Ca2+ uptake in mouse DRG neurons at 10 ug/ml by Fura-2 dye-based fluorescence microscopy in presence of KCl relative to control. It counts as functional. The method, boiled down:
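Mouse DRG cells plated in medium with additives and loaded with the Ca2+ dye Fura-2 AM. Compound applied at 10 μg/mL, then 25 mM KCl added. Ca2+ influx compared with control cells in the same well.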

As to `CC(=O)Cc1cc2c(c(O)c1C(=O)O)-c1cc3c(c(O)c1CC2)C(=O)c1c(O)cc(O)cc1[C@H]3[C@H]1c2cc(O)cc(O)c2C(=O)c2c1cc1c(c2O)CCc2cc(CC(C)=O)c(C(=O)O)c(O)c2-1` (stereo in doubt; 1a), in the assay with DRG neuron [1], the outcome was inactive. Further, the outcome in the assay on DRG neuron [2] was Active.

As for `CC(=O)Cc1cc2c(c(O)c1C(=O)O)-c1cc3c(c(O)c1CC2)C(=O)c1c(O)cc(O)cc1[C@H]3[C@H]1c2cc(O)cc(O)c2C(=O)c2c1cc1c(c2O)CCc2cc(CC(C)=O)c(C(=O)O)c(O)c2-1` (stereo in doubt; 1b), the result in the assay with DRG neuron [1] was inactive. For the same molecule, the result in the assay on DRG neuron [2] was Active.
